Experimental data: ChEMBL document CHEMBL1138183, “Design, synthesis, and biological evaluation of isoquinoline-1,3,4-trione derivatives as potent caspase-3 inhibitors” (J Med Chem, 2006)
Activity calls are given as the source filed them. The calls are words filed in the database; no cut-off is given here. Peptide text beside a SMILES is read from it. * marks the point of attachment. Cbz = O=C(OCc1ccccc1)*; CH2F = FC*

Tests used:
Caspase-3 = molecular target: T1, Caspase-3 (Homo sapiens, UniProt P42574); test: Inhibition of caspase3
T1 sequence (P42574 whole entry): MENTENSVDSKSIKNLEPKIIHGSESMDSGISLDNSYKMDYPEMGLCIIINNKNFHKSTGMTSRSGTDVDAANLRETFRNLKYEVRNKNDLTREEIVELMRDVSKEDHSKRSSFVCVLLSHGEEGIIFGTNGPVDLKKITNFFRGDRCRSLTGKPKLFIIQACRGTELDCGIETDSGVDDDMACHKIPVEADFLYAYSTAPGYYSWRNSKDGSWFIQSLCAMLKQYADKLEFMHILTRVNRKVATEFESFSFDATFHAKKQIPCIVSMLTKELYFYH

Calpain 1 = Calpain 1 (Homo sapiens, UniProt P07384); test: Inhibition of calpain1; type: protein-complex assay
Sequence of Calpain 1 (P04632 whole entry): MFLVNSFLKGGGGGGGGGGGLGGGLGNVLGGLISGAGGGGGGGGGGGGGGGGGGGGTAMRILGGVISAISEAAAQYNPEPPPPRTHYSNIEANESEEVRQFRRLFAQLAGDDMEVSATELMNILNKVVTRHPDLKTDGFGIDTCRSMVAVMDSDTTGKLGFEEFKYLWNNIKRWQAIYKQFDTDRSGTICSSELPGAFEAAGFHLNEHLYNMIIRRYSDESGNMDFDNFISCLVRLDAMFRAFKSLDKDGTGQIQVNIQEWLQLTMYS
Sequence of Calpain 1 (P07384 whole entry): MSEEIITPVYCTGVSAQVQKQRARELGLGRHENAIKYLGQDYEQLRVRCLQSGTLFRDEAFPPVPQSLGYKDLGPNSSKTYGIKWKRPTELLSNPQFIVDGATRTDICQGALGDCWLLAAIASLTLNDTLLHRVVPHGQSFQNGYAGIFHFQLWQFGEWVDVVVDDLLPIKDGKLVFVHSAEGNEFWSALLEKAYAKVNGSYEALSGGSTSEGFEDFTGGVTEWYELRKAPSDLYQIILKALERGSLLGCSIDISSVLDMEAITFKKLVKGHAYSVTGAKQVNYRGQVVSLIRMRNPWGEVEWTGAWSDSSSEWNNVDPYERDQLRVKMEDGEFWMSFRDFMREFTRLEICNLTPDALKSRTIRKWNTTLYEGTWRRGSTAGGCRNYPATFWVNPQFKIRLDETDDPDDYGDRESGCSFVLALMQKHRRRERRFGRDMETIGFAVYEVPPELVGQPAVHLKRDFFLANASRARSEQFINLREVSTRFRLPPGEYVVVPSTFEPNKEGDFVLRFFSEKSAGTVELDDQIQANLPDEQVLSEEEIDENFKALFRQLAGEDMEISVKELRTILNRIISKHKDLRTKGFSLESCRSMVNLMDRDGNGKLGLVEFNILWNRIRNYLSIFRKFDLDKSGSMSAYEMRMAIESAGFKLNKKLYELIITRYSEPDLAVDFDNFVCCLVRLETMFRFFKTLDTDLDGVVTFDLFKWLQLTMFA
Outline: (§1)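 Enzymes (caspases 2, 6 and 7; proteasome, trypsin, thrombin, papain, calpain-I) preincubated with inhibitor 30 min in their own buffer at optimal pH. Substrates at 10–100 µM, assayed at 35 °C. pNA release followed at 405 nm for 1–3 min; initial hydrolysis rate taken.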

Proteasome = test: Inhibition of proteasome; type: subcellular; outline: as §1
Papain = molecular target: T2, Papain (Carica papaya, UniProt P00784); test: Inhibition of papain; outline: as §1
T2 sequence (P00784 whole entry): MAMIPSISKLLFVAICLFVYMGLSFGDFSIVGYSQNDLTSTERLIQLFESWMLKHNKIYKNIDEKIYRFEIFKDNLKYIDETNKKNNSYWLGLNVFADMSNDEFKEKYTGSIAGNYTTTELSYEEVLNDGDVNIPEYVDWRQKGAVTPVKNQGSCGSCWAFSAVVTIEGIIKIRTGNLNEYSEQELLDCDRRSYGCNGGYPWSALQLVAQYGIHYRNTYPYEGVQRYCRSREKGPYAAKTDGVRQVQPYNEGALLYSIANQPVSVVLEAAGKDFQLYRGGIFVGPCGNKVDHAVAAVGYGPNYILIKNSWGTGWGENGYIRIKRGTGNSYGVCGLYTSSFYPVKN

Trypsin = Trypsin (Homo sapiens, UniProt P07477+P07478+P35030); test: Inhibition of trypsin; type: protein assay; outline: as §1
Prothrombin = Prothrombin (Homo sapiens, UniProt P00734); test: Inhibition of thrombin; outline: as §1
Caspase-2 = molecular target: T3, Caspase-2 (Homo sapiens, UniProt P42575); test: Inhibition of caspase2; outline: as §1
T3 sequence (P42575 whole entry): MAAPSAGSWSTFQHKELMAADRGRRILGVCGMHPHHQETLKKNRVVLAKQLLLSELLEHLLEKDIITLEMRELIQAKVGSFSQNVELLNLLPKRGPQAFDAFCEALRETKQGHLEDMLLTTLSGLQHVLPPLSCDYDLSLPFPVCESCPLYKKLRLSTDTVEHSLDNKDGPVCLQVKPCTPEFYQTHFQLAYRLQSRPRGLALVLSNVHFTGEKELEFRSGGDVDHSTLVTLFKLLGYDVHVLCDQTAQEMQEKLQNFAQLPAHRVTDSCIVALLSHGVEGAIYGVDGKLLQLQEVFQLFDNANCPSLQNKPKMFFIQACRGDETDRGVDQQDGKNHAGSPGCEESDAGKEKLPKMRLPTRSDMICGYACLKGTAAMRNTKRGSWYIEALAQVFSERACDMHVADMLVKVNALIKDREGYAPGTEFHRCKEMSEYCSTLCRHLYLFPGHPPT

Caspase-6 = molecular target: T4, Caspase-6 (Homo sapiens, UniProt P55212); test: Inhibition of caspase6; outline: as §1
T4 sequence (P55212 whole entry): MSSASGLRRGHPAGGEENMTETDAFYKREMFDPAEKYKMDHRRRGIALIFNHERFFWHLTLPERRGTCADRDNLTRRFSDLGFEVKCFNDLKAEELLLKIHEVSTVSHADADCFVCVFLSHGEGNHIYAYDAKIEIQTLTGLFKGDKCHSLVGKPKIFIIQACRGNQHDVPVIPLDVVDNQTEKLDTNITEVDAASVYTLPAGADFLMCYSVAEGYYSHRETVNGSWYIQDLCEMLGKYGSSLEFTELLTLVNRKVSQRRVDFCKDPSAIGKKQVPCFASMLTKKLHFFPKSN

Caspase-7 = molecular target: T5, Caspase-7 (Homo sapiens, UniProt P55210); test: Inhibition of caspase7; outline: as §1
T5 sequence (P55210 whole entry): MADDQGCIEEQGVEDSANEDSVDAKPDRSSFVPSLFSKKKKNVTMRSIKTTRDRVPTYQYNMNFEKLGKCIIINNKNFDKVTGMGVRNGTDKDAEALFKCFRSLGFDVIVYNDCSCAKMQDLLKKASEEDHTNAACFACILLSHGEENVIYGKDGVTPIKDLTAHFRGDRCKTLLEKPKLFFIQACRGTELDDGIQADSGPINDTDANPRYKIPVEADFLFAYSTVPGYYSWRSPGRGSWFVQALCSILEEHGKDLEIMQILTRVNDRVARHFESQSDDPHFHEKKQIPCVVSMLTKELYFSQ

Caspase-8 = Caspase-8 (Homo sapiens, UniProt Q14790); test: Inhibition of caspase8
Sequence of Caspase-8 (Q14790 217-374 limits assumed): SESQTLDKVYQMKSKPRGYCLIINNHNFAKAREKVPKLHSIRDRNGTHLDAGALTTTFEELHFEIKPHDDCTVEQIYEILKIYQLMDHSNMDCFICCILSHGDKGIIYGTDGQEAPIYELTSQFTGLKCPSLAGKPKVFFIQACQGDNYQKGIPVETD
Sequence of Caspase-8 (Q14790 385-479 limits assumed): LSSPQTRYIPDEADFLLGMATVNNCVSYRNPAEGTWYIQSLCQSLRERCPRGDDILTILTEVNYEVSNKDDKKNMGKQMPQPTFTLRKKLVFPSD

Rattus norvegicus = test: Decrease in infarct volume of ischemic damage in transient MCA occlusion model of Sprague-Dawley rat at 1 mg/kg, sc; type: functional; design: scale not given: the % may be the effect or the level left
Outline: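 Male Sprague-Dawley rats (200–240 g); transient MCA occlusion for 1.5 h. Drug in DMSO given sc at 0.5 mL/kg, 5 min after occlusion start. Sacrifice at 24 h; 2 mm coronal slices stained with TTC. Infarct volume corrected by indirect method (contralateral minus intact ipsilateral area); n=8 per group, mean ± SE vs saline-treated animals, one-way ANOVA with Dunnett's test.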

Caspase-3 (Homo sapiens) = molecular target: T6, Caspase-3 (Homo sapiens) (UniProt P42574); test: Inhibition of caspase3 activity in camptothecin-induced apoptotic Jurkat T cells at 2 uM; type: functional, cell-based
T6 sequence (whole entry): T1 sequence (P42574 whole entry)
Outline: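 Jurkat cells (1 × 10⁵ cells/mL) preincubated 30 min at 37 °C, given inhibitor for 2 h, then 2 µM camptothecin for 4 h. Lysed by freeze–thaw cycles, spun at 12000g. Lysate assayed with 100 µM Ac-DEVD-AMC in HEPES pH 7.0, sucrose, CHAPS and DTT. AMC fluorescence (ex 360/em 460 nm) read 20 min at room temperature, normalised to Bradford protein.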

Row | IC50 (Caspase-3) | IC50 (Calpain 1) | IC50 (Proteasome) | IC50 (Papain) | IC50 (Trypsin) | IC50 (Prothrombin) | IC50 (Caspase-2) | IC50 (Caspase-6) | IC50 (Caspase-7) | IC50 (Caspase-8) | Activity (Caspase-3 (Homo sapiens)) | Structure (SMILES) | Activity (Rattus norvegicus; route subcutaneous) | Activity (Rattus norvegicus)
1 | 83 nM | > 5000 nM | > 5000 nM | > 5000 nM | > 5000 nM | > 5000 nM | 530 nM | 283 nM | 139 nM | 575 nM |  | O=C(CCCl)Nc1ccc2c(c1)C(=O)C(=O)NC2=O |  | 
2 | 25 nM | > 5000 nM | > 5000 nM | > 5000 nM | > 5000 nM | > 5000 nM | 231 nM | 124 nM | 64 nM | 288 nM |  | O=C(CCC(=O)N1CCCCC1)Nc1ccc2c(c1)C(=O)C(=O)NC2=O |  | 
3 | 1380 nM | > 5000 nM | > 5000 nM | > 5000 nM | > 5000 nM | > 5000 nM | 5670 nM | 2850 nM | 2710 nM | 24700 nM |  | O=C1NC(=O)c2cc(NC(=O)c3ccc([N+](=O)[O-])cc3)ccc2C1=O |  | 
4 | 68 nM | > 5000 nM | > 5000 nM | > 5000 nM | > 5000 nM | > 5000 nM | 859 nM | 201 nM | 136 nM | 1120 nM |  | O=C(O)CCC(=O)Nc1ccc2c(c1)C(=O)C(=O)NC2=O |  | 
5 | 113 nM | > 5000 nM | > 5000 nM | > 5000 nM | > 5000 nM | > 5000 nM | 537 nM | 137 nM | 218 nM | 835 nM |  | COc1ccccc1NC(=O)CCC(=O)Nc1ccc2c(c1)C(=O)C(=O)NC2=O | 77% | 
6 |  |  |  |  |  |  |  |  |  |  | 3.4 RFU/µg/min | CC(=O)N[C@@H](CC(=O)O)C(=O)N[C@@H](CCC(=O)O)C(=O)N[C@H](C(=O)N[C@H](C=O)CC(=O)O)C(C)C |  | 
7 |  |  |  |  |  |  |  |  |  |  | 3.6 RFU/µg/min | CC(C)[C@H](NC(=O)OCc1ccccc1)C(=O)N[C@@H](C)C(=O)N[C@@H](CC(=O)O)C(=O)CF (Cbz-Val-Ala-Asp-CH2F) |  | 
8 | 40 nM | > 5000 nM | > 5000 nM | > 5000 nM | > 5000 nM | > 5000 nM | 233 nM | 216 nM | 63 nM | 425 nM |  | CC(=O)OC(C(=O)Nc1cccc2c1C(=O)C(=O)NC2=O)c1ccccc1 (configuration not stated) |  | 
9 |  | > 5000 nM | > 5000 nM | > 5000 nM | > 5000 nM | > 5000 nM | 1530 nM | 474 nM | 386 nM |  |  | O=C1NC(=O)c2ccccc2C1=O |  | inactive
